Laboratory results taken from ChEMBL document CHEMBL4477166, “18β-Glycyrrhetinic Acid Derivatives Possessing a Trihydroxylated A Ring Are Potent Gram-Positive Antibacterial Agents” (2016).
Values after ≈ are worked out from the molar mass of the structure shown. Active and inactive are the calls of the source. The calls are words filed in the database; no cut-off is given here.

Tests used:
[1] = tested on: Bacillus subtilis; assay: Antibacterial activity against Bacillus subtilis ATCC 6051 by microdilution assay; type: functional
How it was run: (§1)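 Turbidimetric broth microdilution. Log-phase cells were washed and resuspended in broth (LB at 37 °C for B. subtilis and S. aureus; oat bran broth at 28 °C for S. scabies) and seeded at 1 × 10⁵ CFU/mL. Twofold serial dilutions were made with DMSO ≤1% (v/v). A620 was read, then plates were incubated with vigorous shaking. MIC was the lowest concentration with no apparent growth versus vehicle-only medium without cells. Run in triplicate.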

[2] = tested on: Streptomyces scabiei; assay: Antibacterial activity against Streptomyces scabiei CGMCC4.7610246 by microdilution assay; type: functional; how it was run: as §1
[3] = tested on: Staphylococcus aureus; assay: Antibacterial activity against Staphylococcus aureus ATCC 25923 by microdilution assay; type: functional; how it was run: as §1
[4] = tested on: Staphylococcus aureus; assay: Antibacterial activity against methicillin-resistant Staphylococcus aureus by microdilution assay; type: functional
How it was run: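 Log-phase cells seeded at 1 × 10⁵ CFU/mL. Twofold serial dilutions made in broth with DMSO cosolvent, at most 1% v/v. Turbidity read at 620 nm before and after incubation with vigorous shaking. MIC is the lowest concentration with no apparent growth versus the medium-plus-vehicle control. Run in triplicate.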

[5] = tested on: Escherichia coli; assay: Antibacterial activity against Escherichia coli at 100 uM measured after 5 to 6 hrs by microdilution assay; type: functional, organism-based
[6] = tested on: Pseudomonas aeruginosa; assay: Antibacterial activity against Pseudomonas aeruginosa at 100 uM measured after 5 to 6 hrs by microdilution assay; type: functional, organism-based
[7] = tested on: Pseudomonas aeruginosa; assay: Antibacterial activity against multi-drug resistant Pseudomonas aeruginosa at 100 uM measured after 5 to 6 hrs by microdilution assay; type: functional, organism-based
How it was run: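 Log-phase cells seeded at 1 × 10⁵ CFU/mL. Single-dose screen at 100 μM, with DMSO cosolvent at most 1% v/v. Growth measured turbidimetrically at 620 nm, before and after incubation with vigorous shaking.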

CCOC(=O)[C@@]1(C)CC[C@]2(C)CC[C@]3(C)C(=CC(=O)[C@@H]4[C@@]5(C)[C@@H](O)[C@H](O)[C@H](O)C(C)(C)[C@@H]5CC[C@]43C)[C@@H]2C1
MIC [1]: 16.9 µg/mL (≈ 31.8 µM) | MIC [2]: 2.1 µg/mL (≈ 3.96 µM) | MIC [3]: 4.2 µg/mL (≈ 7.91 µM) | MIC [4]: 4 µg/mL (≈ 7.54 µM) | Activity [5]: inactive | Activity [6]: inactive | Activity [7]: inactive

CC1(C)C(=O)CC[C@]2(C)[C@H]3CC=C4[C@@H]5C[C@@](C)(C(=O)OCc6ccccc6)CC[C@]5(C)CC[C@@]4(C)[C@]3(C)CC[C@@H]12
MIC [1]: > 50 µg/mL | MIC [2]: > 50 µg/mL | MIC [3]: > 50 µg/mL | MIC [4]: > 50 µg/mL | Activity [5]: inactive | Activity [6]: inactive | Activity [7]: inactive

CC1(C)[C@@H](O)[C@@H](O)[C@H](O)[C@]2(C)[C@H]3C(=O)C=C4[C@@H]5C[C@@](C)(C(=O)OCc6ccc([N+](=O)[O-])cc6)CC[C@]5(C)CC[C@@]4(C)[C@]3(C)CC[C@@H]12
MIC [1]: > 50 µg/mL | MIC [2]: > 50 µg/mL | MIC [3]: > 50 µg/mL | MIC [4]: > 50 µg/mL | Activity [5]: inactive | Activity [6]: inactive | Activity [7]: inactive

CCCCOC(=O)[C@@]1(C)CC[C@]2(C)CC[C@]3(C)C(=CC[C@@H]4[C@@]5(C)[C@@H](O)[C@H](O)[C@H](O)C(C)(C)[C@@H]5CC[C@]43C)[C@@H]2C1
MIC [1]: > 34.8 µg/mL | MIC [2]: 4.3 µg/mL (≈ 7.89 µM) | MIC [3]: > 34.8 µg/mL | MIC [4]: > 32 µg/mL | Activity [5]: inactive | Activity [6]: inactive | Activity [7]: inactive

CC1(C)[C@@H](O)[C@@H](O)[C@H](O)[C@]2(C)[C@H]3C(=O)C=C4[C@@H]5C[C@@](C)(C(=O)OCc6ccccc6)CC[C@]5(C)CC[C@@]4(C)[C@]3(C)CC[C@@H]12
MIC [1]: > 37.8 µg/mL | MIC [2]: > 37.8 µg/mL | MIC [3]: > 37.8 µg/mL | MIC [4]: 4 µg/mL (≈ 6.75 µM) | Activity [5]: inactive | Activity [6]: inactive | Activity [7]: inactive

CC1(C)C(=O)[C@@H]2O[C@@H]2[C@]2(C)[C@H]3C(=O)C=C4[C@@H]5C[C@@](C)(C(=O)OCc6ccccc6)CC[C@]5(C)CC[C@@]4(C)[C@]3(C)CC[C@@H]12
MIC [1]: > 50 µg/mL | MIC [2]: > 50 µg/mL | MIC [3]: > 50 µg/mL | MIC [4]: > 50 µg/mL | Activity [5]: inactive | Activity [6]: inactive | Activity [7]: inactive

CC1(C)[C@@H](O)CC[C@]2(C)[C@H]3CC=C4[C@@H]5C[C@@](C)(C(=O)OCc6ccccc6)CC[C@]5(C)CC[C@@]4(C)[C@]3(C)CC[C@@H]12
MIC [1]: > 50 µg/mL | MIC [2]: > 50 µg/mL | MIC [3]: > 50 µg/mL | MIC [4]: > 50 µg/mL | Activity [5]: inactive | Activity [6]: inactive | Activity [7]: inactive

CCCCCCCCCCCCCCCOC(=O)[C@@]1(C)CC[C@]2(C)CC[C@]3(C)C(=CC(=O)[C@@H]4[C@@]5(C)[C@@H](O)[C@H](O)[C@H](O)C(C)(C)[C@@H]5CC[C@]43C)[C@@H]2C1
MIC [1]: > 50 µg/mL | MIC [2]: > 50 µg/mL | MIC [3]: > 50 µg/mL | MIC [4]: > 50 µg/mL | Activity [5]: inactive | Activity [6]: inactive | Activity [7]: inactive

CC1(C)[C@H](O)[C@@H](O)[C@H](O)[C@]2(C)[C@H]3C(=O)C=C4[C@@H]5C[C@@](C)(C(=O)OCc6ccccc6)CC[C@]5(C)CC[C@@]4(C)[C@]3(C)CC[C@@H]12
MIC [1]: > 37.8 µg/mL | MIC [2]: > 37.8 µg/mL | MIC [3]: > 37.8 µg/mL | MIC [4]: 4 µg/mL (≈ 6.75 µM) | Activity [5]: inactive | Activity [6]: inactive | Activity [7]: inactive

CCCOC(=O)[C@@]1(C)CC[C@]2(C)CC[C@]3(C)C(=CC[C@@H]4[C@@]5(C)[C@@H](O)[C@H](O)[C@H](O)C(C)(C)[C@@H]5CC[C@]43C)[C@@H]2C1
MIC [1]: > 33.9 µg/mL | MIC [2]: > 33.9 µg/mL | MIC [3]: 8.4 µg/mL (≈ 15.8 µM) | MIC [4]: 8 µg/mL (≈ 15.1 µM) | Activity [5]: inactive | Activity [6]: inactive | Activity [7]: inactive

CC1(C)[C@@H](O)[C@@H](O)[C@H](O)[C@]2(C)[C@H]3C(=O)C=C4[C@@H]5C[C@@](C)(C(=O)O)CC[C@]5(C)CC[C@@]4(C)[C@]3(C)CC[C@@H]12
MIC [1]: > 50 µg/mL | MIC [2]: > 50 µg/mL | MIC [3]: > 50 µg/mL | MIC [4]: > 50 µg/mL | Activity [5]: inactive | Activity [6]: inactive | Activity [7]: inactive

CC1(C)[C@@H](O)[C@@H](O)[C@H](O)[C@]2(C)[C@H]3C(=O)C=C4[C@@H]5C[C@@](C)(C(=O)OCc6ccc(Cl)cc6)CC[C@]5(C)CC[C@@]4(C)[C@]3(C)CC[C@@H]12
MIC [1]: > 50 µg/mL | MIC [2]: > 50 µg/mL | MIC [3]: > 50 µg/mL | MIC [4]: > 50 µg/mL | Activity [5]: inactive | Activity [6]: inactive | Activity [7]: inactive

CC1(C)[C@H](O)[C@@H]2O[C@@H]2[C@]2(C)[C@H]3C(=O)C=C4[C@@H]5C[C@@](C)(C(=O)OCc6ccccc6)CC[C@]5(C)CC[C@@]4(C)[C@]3(C)CC[C@@H]12
MIC [1]: > 36.7 µg/mL | MIC [2]: 36.7 µg/mL (≈ 63.8 µM) | MIC [3]: > 36.7 µg/mL | MIC [4]: > 32 µg/mL | Activity [5]: inactive | Activity [6]: inactive | Activity [7]: inactive

CC1(C)[C@@H](O)[C@@H](O)[C@H](O)[C@]2(C)[C@H]3C(=O)C=C4[C@@H]5C[C@@](C)(C(=O)OCc6ccccc6Cl)CC[C@]5(C)CC[C@@]4(C)[C@]3(C)CC[C@@H]12
MIC [1]: > 50 µg/mL | MIC [2]: > 50 µg/mL | MIC [3]: > 50 µg/mL | MIC [4]: > 50 µg/mL | Activity [5]: inactive | Activity [6]: inactive | Activity [7]: inactive

COC(=O)[C@@]1(C)CC[C@]2(C)CC[C@]3(C)C(=CC(=O)[C@@H]4[C@@]5(C)[C@@H](O)[C@H](O)[C@H](O)C(C)(C)[C@@H]5CC[C@]43C)[C@@H]2C1
MIC [1]: > 50 µg/mL | MIC [2]: > 50 µg/mL | MIC [3]: > 50 µg/mL | MIC [4]: > 50 µg/mL | Activity [5]: inactive | Activity [6]: inactive | Activity [7]: inactive

CC1(C)C(=O)CC[C@]2(C)[C@H]3C(=O)C=C4[C@@H]5C[C@@](C)(C(=O)OCc6ccccc6)CC[C@]5(C)CC[C@@]4(C)[C@]3(C)CC[C@@H]12
MIC [1]: > 50 µg/mL | MIC [2]: > 50 µg/mL | MIC [3]: > 50 µg/mL | MIC [4]: > 50 µg/mL | Activity [5]: inactive | Activity [6]: inactive | Activity [7]: inactive

CC1(C)[C@@H](O)[C@@H]2O[C@@H]2[C@]2(C)[C@H]3CC=C4[C@@H]5C[C@@](C)(C(=O)OCc6ccccc6)CC[C@]5(C)CC[C@@]4(C)[C@]3(C)CC[C@@H]12
MIC [1]: > 50 µg/mL | MIC [2]: > 50 µg/mL | MIC [3]: > 50 µg/mL | MIC [4]: > 50 µg/mL | Activity [5]: inactive | Activity [6]: inactive | Activity [7]: inactive

CCCCCCCCCCCCCCCOC(=O)[C@@]1(C)CC[C@]2(C)CC[C@]3(C)C(=CC[C@@H]4[C@@]5(C)[C@@H](O)[C@H](O)[C@H](O)C(C)(C)[C@@H]5CC[C@]43C)[C@@H]2C1
MIC [1]: > 50 µg/mL | MIC [2]: > 50 µg/mL | MIC [3]: > 50 µg/mL | MIC [4]: > 50 µg/mL | Activity [5]: inactive | Activity [6]: inactive | Activity [7]: inactive

CC1(C)[C@@H](O)CC[C@]2(C)[C@H]3C(=O)C=C4[C@@H]5C[C@@](C)(C(=O)OCc6ccccc6)CC[C@]5(C)CC[C@@]4(C)[C@]3(C)CC[C@@H]12
MIC [1]: > 50 µg/mL | MIC [2]: > 50 µg/mL | MIC [3]: > 50 µg/mL | MIC [4]: > 50 µg/mL | Activity [5]: inactive | Activity [6]: inactive | Activity [7]: inactive

CC1(C)[C@@H](O)[C@@H](O)[C@H](O)[C@]2(C)[C@H]3CC=C4[C@@H]5C[C@@](C)(C(=O)OCc6ccc(Cl)cc6)CC[C@]5(C)CC[C@@]4(C)[C@]3(C)CC[C@@H]12
MIC [1]: > 50 µg/mL | MIC [2]: > 50 µg/mL | MIC [3]: > 50 µg/mL | MIC [4]: > 50 µg/mL | Activity [5]: inactive | Activity [6]: inactive | Activity [7]: inactive

CC1(C)[C@@H](O)CC[C@]2(C)[C@H]3CC=C4[C@@H]5C[C@@](C)(C(=O)O)CC[C@]5(C)CC[C@@]4(C)[C@]3(C)CC[C@@H]12
MIC [1]: > 50 µg/mL | MIC [2]: > 50 µg/mL | MIC [3]: > 50 µg/mL | MIC [4]: > 50 µg/mL | Activity [5]: inactive | Activity [6]: inactive | Activity [7]: inactive

CC(C)OC(=O)[C@@]1(C)CC[C@]2(C)CC[C@]3(C)C(=CC[C@@H]4[C@@]5(C)[C@@H](O)[C@H](O)[C@H](O)C(C)(C)[C@@H]5CC[C@]43C)[C@@H]2C1
MIC [1]: > 33.9 µg/mL | MIC [2]: 4.2 µg/mL (≈ 7.91 µM) | MIC [3]: 8.4 µg/mL (≈ 15.8 µM) | MIC [4]: 2 µg/mL (≈ 3.77 µM) | Activity [5]: inactive | Activity [6]: inactive | Activity [7]: inactive

CC1(C)S[C@@H]2[C@H](NC(=O)[C@H](N)c3ccccc3)C(=O)N2[C@H]1C(=O)O [AMPICILLIN]
MIC [3]: 1.4 µg/mL (≈ 4.01 µM)

CN[C@@H]1[C@H](O[C@H]2[C@H](O[C@H]3[C@H](O)[C@@H](O)[C@H](N=C(N)N)[C@@H](O)[C@@H]3N=C(N)N)O[C@@H](C)[C@]2(O)C=O)O[C@@H](CO)[C@H](O)[C@H]1O [STREPTOMYCIN]
MIC [1]: 2.9 µg/mL (≈ 4.99 µM) | MIC [2]: 5.8 µg/mL (≈ 9.97 µM)
